Data reported in paper PMC3581696 (The Journal of General Physiology, 2013).
Positions count from the first letter of the chain named. “And” between values parts separate entries of the source, which are not always exact repeats. Equal values may be shown once.

What was measured:
mEAG1 channel [1] = target: T1, mEAG1 channel (Mus musculus, UniProt Q60603); assay: Outside-out patch-clamp of mEAG1 channels expressed in Xenopus oocytes; format: cell-based; details: 10 µM fisetin; outside-out patches; n = 4
T1 sequence (Q60603 1-989): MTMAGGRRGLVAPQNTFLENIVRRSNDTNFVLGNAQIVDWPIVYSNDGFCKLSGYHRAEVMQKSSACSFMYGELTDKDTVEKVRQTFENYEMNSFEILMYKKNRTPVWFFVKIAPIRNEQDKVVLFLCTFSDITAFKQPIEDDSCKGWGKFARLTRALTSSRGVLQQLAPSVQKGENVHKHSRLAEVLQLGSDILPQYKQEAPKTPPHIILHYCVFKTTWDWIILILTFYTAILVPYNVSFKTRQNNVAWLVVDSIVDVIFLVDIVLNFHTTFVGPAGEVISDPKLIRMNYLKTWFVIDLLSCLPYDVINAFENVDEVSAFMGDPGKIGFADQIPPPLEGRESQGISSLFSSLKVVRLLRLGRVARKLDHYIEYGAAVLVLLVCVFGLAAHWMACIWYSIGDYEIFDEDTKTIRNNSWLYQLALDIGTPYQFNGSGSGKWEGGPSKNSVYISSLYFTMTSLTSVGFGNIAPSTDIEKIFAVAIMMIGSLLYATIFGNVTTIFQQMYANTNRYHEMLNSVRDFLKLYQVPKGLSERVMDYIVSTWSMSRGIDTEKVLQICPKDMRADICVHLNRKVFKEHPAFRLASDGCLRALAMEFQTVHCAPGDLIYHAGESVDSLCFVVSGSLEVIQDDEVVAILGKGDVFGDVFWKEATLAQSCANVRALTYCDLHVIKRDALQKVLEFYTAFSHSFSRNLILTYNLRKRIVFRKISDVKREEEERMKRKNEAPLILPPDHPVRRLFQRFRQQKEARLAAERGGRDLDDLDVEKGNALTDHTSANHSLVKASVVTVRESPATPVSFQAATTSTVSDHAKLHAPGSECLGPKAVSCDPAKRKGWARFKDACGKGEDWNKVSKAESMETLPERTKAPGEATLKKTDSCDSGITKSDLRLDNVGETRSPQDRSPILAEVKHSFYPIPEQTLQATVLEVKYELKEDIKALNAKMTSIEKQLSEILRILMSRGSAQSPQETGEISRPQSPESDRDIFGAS
Outline: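 Outside-out patches were excised from Xenopus oocytes expressing mouse EAG1. Bath and pipette solutions were 130 mM KCl, 10 mM HEPES, 0.2 mM EDTA, pH 7.2. Patches were exposed to 10 µM flavonoid. The shift in V1/2 was taken from Boltzmann fits of tail-current conductance–voltage relationships.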

mEAG1 Y699A channels = target: T2, mEAG1 Y699A channels (Mus musculus, UniProt Q60603, Y699A); assay: Inside-out patch-clamp of intrinsic ligand mutant channels; format: cell-based
T2 sequence (Q60603 1-989 Y699A): T1 sequence (Q60603 1-989) with Y699A
Outline: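 mEAG1 mutant cRNA was injected into defolliculated Xenopus oocytes, and the vitelline membrane was removed. Inside-out patches were bathed in symmetric 130 mM KCl, 10 mM HEPES, 0.2 mM EDTA, pH 7.2, holding at −100 mV. Steps of 0.1 s from −140 to +50 mV (10-mV increments) were followed by −120 mV tails, without or with 30 µM flavonoid. Peak tails were normalized and Boltzmann-fitted. Deactivation time constant came from single-exponential fits of the −120 mV tail after +50 mV; two-tailed t test.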

[2] = target: T3, wild-type CNBHD from mEAG1 (Mus musculus, UniProt Q60603); assay: Fisetin fluorescence anisotropy binding assay, wild-type CNBHD; details: Kd (apparent affinity), 5 µM fisetin, fit with Eq. 7
T3 sequence (Q60603 552-724): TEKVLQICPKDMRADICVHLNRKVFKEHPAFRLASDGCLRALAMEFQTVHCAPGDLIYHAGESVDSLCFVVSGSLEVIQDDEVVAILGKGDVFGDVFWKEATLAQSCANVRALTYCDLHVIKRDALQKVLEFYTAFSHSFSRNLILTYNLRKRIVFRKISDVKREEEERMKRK

mEAG1 channel [3] = target: T1, mEAG1 channel; assay: Inside-out patch-clamp of wild-type mEAG1 channels expressed in Xenopus oocytes; format: cell-based
[4] = target: T4, Y699A mutant CNBHD from mEAG1 (Mus musculus, UniProt Q60603, Y699A); assay: Fisetin fluorescence anisotropy binding assay, Y699A CNBHD; details: Kd (apparent affinity), 5 µM fisetin, fit with Eq. 7
T4 sequence (Q60603 552-724 Y699A): T3 sequence (Q60603 552-724) with Y148A

[5] = Solubility limit in recording / aqueous solutions; format: physicochemical; details: recording solutions, aqueous buffer

shift of the conductance–voltage relationship (mEAG1 channel [1]): −8.1 ± 2.3 mV
potentiation of mEAG1 Y699A channels (mEAG1 Y699A channels; 30 µM fisetin): did not potentiate
time constant of deactivation (mEAG1 Y699A channels; with 30 µM fisetin, at −120 mV, 5.0 ± 0.4 ms without, n = 10, P = 0.06): 6.4 ± 0.6 ms
V1/2 of the conductance–voltage relationship (mEAG1 Y699A channels; with 30 µM fisetin, −54.9 ± 3.5 mV without, n = 10, P = 0.65): −57.2 ± 3.6 mV
Kd [2]: 111 µM and ≥ 111 µM
Hill coefficient, deactivation time constant versus fisetin plot (mEAG1 channel [3]): 1.2
Hill coefficient, ΔV1/2 versus fisetin plot (mEAG1 channel [3]): 2.2
effect on mEAG1 currents at high concentration (mEAG1 channel [3]; concentrations of 100 µM and higher): inhibited mEAG1 currents
time constant of deactivation (mEAG1 channel [3]; with 30 µM fisetin, at −120 mV after step to +50 mV, 4.5 ± 0.8 ms without, n = 6): 7.2 ± 1.0 ms
time constant of deactivation (single tail current of Fig. 3 C) (mEAG1 channel [3]; with 30 µM fisetin, tail current at −120 mV after step to 50 mV, 5.3 ms before): 13.9 ms
V1/2 of the conductance–voltage relationship (mEAG1 channel [3]; with 30 µM fisetin, −41.9 ± 4.1 mV without, n = 6): −55.4 ± 3.7 mV
Kd [4]: 30 µM and ≥ 30 µM
solubility [5]: ≤ 150 µM
Structure (SMILES): O=c1c(O)c(-c2ccc(O)c(O)c2)oc2cc(O)ccc12 [Fisetin, 2-(3,4-dihydroxyphenyl)-3,7-dihydroxychromen-4-one]
